Screening data from PubChem.
The list is not random: actives were taken first. Their share in the collection is about 3.4%.
MC4R ag barr: activates human MC4R beta-arrestin recruitment | AID 540308 | P32245 | U2OS MC4R beta-arrestin complementation, luminescence; percent of melanotan II response, DMSO zero | activation, % at 8.9 µM | 360,000 tested, 0.98% active;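 active means activation above a per-plate cutoff, the mean activation of sample wells on that plate plus 3 SD, cut at about 8% in these data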
Target sequence (P32245 whole entry, looked up): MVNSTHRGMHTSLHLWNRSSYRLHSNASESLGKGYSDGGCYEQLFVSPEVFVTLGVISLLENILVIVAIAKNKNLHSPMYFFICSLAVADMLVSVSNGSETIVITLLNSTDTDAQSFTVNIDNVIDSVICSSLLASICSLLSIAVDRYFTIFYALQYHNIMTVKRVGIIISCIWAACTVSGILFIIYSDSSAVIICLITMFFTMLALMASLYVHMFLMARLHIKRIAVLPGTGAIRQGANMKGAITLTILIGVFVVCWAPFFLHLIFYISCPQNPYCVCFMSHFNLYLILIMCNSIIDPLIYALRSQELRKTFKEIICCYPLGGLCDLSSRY
MC4R antag cAMP: antagonists of human melanocortin 4 receptor (MC4R) | P32245 | MC4R-expressing cells, MTII-stimulated cAMP, LANCE TR-FRET | inhibition, % at 6.5 µM | 360,000 tested, 0.48% active | AID 540295;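 active means inhibition above its plate's cutoff, the mean of tested wells on that plate plus 3 SD, cut at about 29% in these data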;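 further: 0% = Melanotan II alone and 100% = Melanotan II plus saturating MCL0020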
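System – human MC4R-expressing U2OS cells · Also added – Melanotan II · Dosing – one concentration, 6.5 µM nominal · Timing – 30-min compound, 1-h challenge, 1-h detection, room temperature · Measured by – Eu-cAMP/anti-cAMP TR-FRET, emission 671 nm · Replicates – singlicate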
TMEM16A act: mouse TMEM16A channel activation, primary screen; Q8BHY3; HEK293 TMEM16A/YFP-H148Q/I152L, iodide quench fluorescence; stronger effect = lower value; B-score at 10 µM; 340,000 tested, 0.3% active; AID 623877;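 active means fluorescence-ratio B-score plate-corrected deviation score at least 3 library SD below zero, with starting fluorescence score within 5 deviations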;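 further: channel opened by trigger with iodide after compound preincubation; score built on the fluorescence ratio of max minus min over baseline; more negative score means more quench and so TMEM16A activation or potentiation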
beta cell repl: inducers of beta-cell replication in MIN6 cells | MIN6 cells proliferation, ATPlite luminescence, 48 h; cells starved in 0.2% serum; 100% = growth in 10% serum | proliferation, % at 10 µM | 330,000 tested, 0.29% active | AID 2380;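 active means compounds whose signal lies at least 3.5 SD above the mean of all wells on their plate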;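 further: 0% = DMSO-treated cells in low-serum medium and 100% = 10% serum control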
ANO1 block: blocks the mouse calcium-activated chloride channel TMEM16A | HEK293 TMEM16A/YFP iodide influx fluorescence, ionomycin | normalized B-score (activity score, 25-100; higher = stronger inhibition) at 10 µM | 310,000 tested, 1.2% active;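 active means ratio plate-corrected score three or more library SD toward inhibition, starting fluorescence score within five deviations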;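 further: score derived from kinetic fluorescence span divided by baseline fluorescence per well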
HTR2A ag: mouse HTR2A agonism via beta-arrestin recruitment; P35363; CHO-K1 mHTR2A beta-arrestin complementation, luminescence; percent of 30 µM serotonin response; activation, % at 7.6 µM; 360,000 tested, 0.66% active; AID 624169;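 active means activation above a run cutoff, the mean activation of all tested compounds plus 3 SD, cut at about 14% in these data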;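 further: 0% = plate median of compound wells and 100% = 30 µM serotonin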
Starred values were filed as active, the others as inactive; i = inactive; . = not tested or not shown.

SMILES	MC4R ag barr	MC4R antag cAMP	TMEM16A act	beta cell repl	ANO1 block	HTR2A ag
c1ccc(CC[C@@H]2CC[C@@H](CCc3ccccc3)N2)cc1	8.4*	-2	i	-6	.	-8
COc1ccc(Cl)cc1NC(=O)CN1C(=O)C(=O)N(C2CCCC2)C1=O	-3	-2	.	.	.	2
CC(OC(=O)c1nc(Cl)ccc1Cl)C(=O)NCc1ccccc1 (stereo unspecified)	-2	0	.	.	.	4
Cc1[nH]n(-c2ccccc2)c(=O)c1C(C[N+](=O)[O-])c1ccc(Br)cc1 (stereo unspecified)	2	-5	i	-4	25*	-5
CCc1ccc(-c2nc(CSCC(=O)N3CCN(c4ccccn4)CC3)c(C)o2)cc1	-1	-3	i	-6	100*	-4
O=S(=O)(Nc1ccc(-n2cnnn2)cc1)c1cccs1	0	14	i	-6	.	11
CC(C)CCNC(=O)CCCOc1ccccc1	-2	4	-4.6*	0	i	-3
CC(=O)N1CCCc2cc(S(=O)(=O)N3CCCC(C(=O)N4CCN(c5cc(C)ccc5C)CC4)C3)ccc21 (stereo unspecified)	1	20	-4.9*	-5	25*	2
O=C(NCCOc1nc(N2CCOCC2)nc(N2CCOCC2)n1)Nc1ccc(Cl)cc1	-2	4	-15*	0	i	2
Cc1ccc(CSCCC(=O)NCCc2ccc(Cl)cc2)cc1	8.6*	8	i	-1	i	0
Cc1c(C(=O)NCc2ccc([N+](=O)[O-])cc2)sc(=O)n1Cc1ccc2c(c1)OCO2	1	-2	.	.	.	14
Cc1ccc2nc(NC(=O)CSCc3ccccc3)sc2c1	8.9*	-5	i	0	i	9
COc1cccc(CN(C)C(=O)c2cc(COc3ccc(-n4cncn4)cc3)on2)c1	1	0	i	-5	25*	0
Cc1ccc(CNC(=O)C(=O)NCC2OCCN2S(=O)(=O)c2ccc(Br)cc2)cc1 (stereo unspecified)	2	5	i	-2	i	5
CCCc1cc(C(=O)Nc2ccc(C(=O)c3ccc(C)cc3)cc2)n(C)n1	3	7	i	-5	100*	-11
Cc1nnc(SCC(=O)NC2CCCC2)n1C(C)C	-1	-4	i	-4	i	10
O=C(CC[C@H]1O[C@@H](n2ccc(=O)[nH]c2=O)[C@H](O)[C@@H]1O)NCC(c1ccccc1)c1ccccc1	.	.	.	.	.	-2
C#CCOCCOCCOCCNc1nc(N2CCN(C(=O)CCCCCCCCCCNC(=O)[C@H](CCCCN)n3cc(C)nn3)CC2)nc(N2CCN(C(=O)CCCCCCCCCCNC(=O)[C@@H]([C@H](C)O)n3cc(C)nn3)CC2)n1	-1	8	i	-8	i	5
CCc1ccc(NC(=O)CCc2nc3cccnc3n2Cc2ccc(OC)cc2)cc1	8.5*	7	i	-1	i	-3
O=C(Nc1ccc2c(c1)OCCO2)C1CCCN1C(=O)Nc1ccc(F)cc1 (stereo unspecified)	-3	8	i	-1	i	1
CN(C(=O)c1cccc(NC(=O)Cc2ccc(NC(=O)C3CCCN(C(=O)C4CC4)C3)cc2)c1)C1CCC1 (stereo unspecified)	-2	0	.	.	.	5
Cc1ccc(OCC(=O)N/N=C/c2cn[nH]c2-c2ccc(Cl)c(Cl)c2)cc1	8.7*	15	i	-6	i	-7
COc1ccc(-c2ccc3c(c2)S(=O)(=O)c2cccc(C(=O)NCc4cccc(OC(F)(F)F)c4)c2C3=O)cc1OC	4	3	-4.6*	-2	.	1
COc1ccc(-c2cc3c(=O)n(CC(=O)NCc4ccc(C)cc4)ncn3n2)cc1	9.1*	6	i	-4	i	5
CN1C(=O)/C(=C/c2cc(N=Nc3ccccc3)ccc2O)SC1=S	-3	5	i	-4	100*	-4
SMILES	MC4R ag barr	MC4R antag cAMP	TMEM16A act	beta cell repl	ANO1 block	HTR2A ag
O=C(N/N=C/c1ccncc1)C1CC1(c1ccccc1)c1ccccc1 (stereo unspecified)	1	1	i	3	i	3
CC(C(=O)O)c1ccc(-c2ccccc2)c(F)c1 (stereo unspecified)	0	-1	i	1	i	1
Nc1cc2c(cc1Cl)-c1ccc(Cl)cc1C2	1	0	.	.	.	-5
NS(=O)(=O)c1ccc(NC=C2C(=O)OC3(CCCCC3)OC2=O)cc1	-2	4	i	-2	i	0
CCn1cc(C(=O)NCCCN(CC(C)C)CC(C)C)c(=O)c2cc(S(=O)(=O)N(C)C3CCCCC3)ccc21	-1	18	-13*	-5	i	-2
Cc1ccc(NC(=O)COC(=O)CN2C(=O)C3CCCCC3C2=O)cc1S(=O)(=O)N1CCOCC1 (stereo unspecified)	2	-3	i	-1	i	2
CC(NC(=O)c1cc(COc2ccc3ncccc3c2)on1)c1ccc(F)cc1 (stereo unspecified)	3	12	i	-6	i	5
CC1(C(=O)NS(=O)(=O)C2CC2)CCN(C(=O)c2ccc(F)cc2Cl)C1 (stereo unspecified)	0	-2	.	.	.	10
COc1ccc(S(=O)(=O)C(C#N)c2nc3ccccc3nc2N2CCCCC2)cc1 (stereo unspecified)	-1	3	i	-3	100*	0
CC(C)c1cc(-c2cc(C(=O)NCc3ccccc3)on2)nc(NCC2CC2)n1	0	1	-6.6*	-8	100*	-1
CN(C)CCCN(C(=O)c1ccc2c(c1)OCCO2)c1nc2cc3c(cc2s1)OCO3	-2	-2	i	-2	i	-7
CC(C)c1ccc(OCc2ccc(C(=O)N3CCN(c4ccccn4)CC3)cc2)cc1	1	1	i	-6	100*	-4
O=C(Nc1ccccc1)Nc1ccc(F)c([N+](=O)[O-])c1	1	8	i	-6	25*	-6
CC1(C(=O)NS(C)(=O)=O)CCN1C(=O)C/C=C/c1ccccc1 (stereo unspecified)	-1	11	.	.	.	-1
O=C(COC(=O)c1cc(S(=O)(=O)Nc2ccccc2Cl)ccc1O)Nc1nc2ccccc2s1	-2	0	-42*	.	.	3
CC(=O)Oc1c(C)cc(Cl)cc1C(=O)Nc1ccc([N+](=O)[O-])cc1Cl	-1	17	i	-6	100*	0
O=S(=O)(Nc1ccc(-c2ccc(N3CCOCC3)nn2)cc1)c1ccc(Cl)c(Cl)c1	-1	7	i	-3	25*	0
O=C(NCCc1ccc(Cl)cc1)c1ccc(CNc2c(N3CCOCC3)c(=O)c2=O)cc1	-2	2	-6.6*	-1	i	-10
O=S(=O)(O)c1ccc2c(c1)C(C(Cl)(Cl)Cl)OC(C(Cl)(Cl)Cl)O2 (stereo unspecified)	0	-1	i	.	.	-4
CC(C)Cc1nnc(NC(=O)C2CC(=O)N(c3ccc4c(c3)OCCO4)C2)s1 (stereo unspecified)	0	6	i	-6	.	-5
N#CC(=Cc1cccs1)c1nc(-c2ccc(Cl)cc2)cs1	9.2*	-10	.	.	.	-8
COc1ccccc1C(=O)Nc1nc2cc3c(cc2s1)OCCO3	0	0	i	-7	i	23*
